{"data": "Measurements from different studies", "PTGS2": "Prostaglandin G/H synthase 2 (PTGS2, Homo sapiens, UniProt P35354)", "NPY2R": "Neuropeptide Y receptor type 2 (NPY2R, Homo sapiens, UniProt P49146)", "Rock2": "Rho-associated protein kinase 2 (Rock2, Rattus norvegicus, UniProt Q62868)", "SIGMAR1": "Sigma non-opioid intracellular receptor 1 (SIGMAR1, Cavia porcellus, UniProt Q60492)"}
{"SMILES": "COc1cc(-c2cc(=O)c3c(O)cc(O)cc3o2)ccc1O", "target": "PTGS2", "test": "enzyme activity, inhibitor", "conditions": "7.81 µg/mL", "inhibition [%]": 58.6}
{"SMILES": "CCN(Cc1ccccc1C(F)(F)F)C(=O)C1CCN(S(=O)(=O)c2ccc3[nH]ncc3c2)CC1", "target": "NPY2R", "test": "ligand displacement, radioligand", "conditions": "10 µM", "inhibition [%]": 3}
{"SMILES": "Oc1ccc2ccccc2n1", "target": "Serum paraoxonase/arylesterase 1 (PON1, Homo sapiens, UniProt P27169)", "test": "enzyme activity, inhibitor", "conditions": "20 µM", "inhibition [%]": 84}
{"SMILES": "C=C[C@@]1(C)C=C2CC[C@@H]3[C@](C)(CCC[C@@]3(C)C(=O)O)[C@H]2CC1", "target": "PTGS2", "test": "enzyme activity, inhibitor", "conditions": "0.98 µg/mL", "inhibition [%]": 15.2}
{"SMILES": "O=C(c1ccc(F)cc1)N(Cc1ccccc1)C1CCCCC1", "target": "NPY2R", "test": "cell-free assay", "conditions": "10 µM", "inhibition [%]": -14}
{"SMILES": "CN(C)C1CCN(CC#Cc2nn(C3CCCC3)c3nc(NCc4ccccc4)ncc23)C1 (centres unmarked)", "target": "Ribosomal protein S6 kinase beta-1 (RPS6KB1, Homo sapiens, UniProt P23443)", "test": "enzyme activity, inhibitor, FRET", "conditions": "1 µM", "inhibition [%]": 4}
{"SMILES": "COc1cc([C@H]2OC[C@H]3[C@@H]2CO[C@@H]3c2cc(OC)c(O)c(OC)c2)cc(OC)c1O", "target": "PTGS2", "test": "enzyme activity, inhibitor", "conditions": "0.98 µg/mL", "inhibition [%]": 49.3}
{"SMILES": "O=C(c1ccc(Cl)cc1)N(Cc1ccccc1)C1CCCCC1", "target": "Muscarinic acetylcholine receptor M3 (CHRM3, Homo sapiens, UniProt P20309)", "test": "cell-free assay", "conditions": "10 µM", "inhibition [%]": -7.8}
{"SMILES": "COc1ccc(-c2cc(=O)c3c(O)cc(O[C@@H]4O[C@H](CO)[C@@H](O)[C@H](O)[C@H]4O)cc3o2)cc1O", "target": "PTGS2", "test": "enzyme activity, inhibitor", "conditions": "0.24 µg/mL", "inhibition [%]": 39.7}
{"SMILES": "O=C1N=C(N2CCCCN2)S/C1=C\\c1ccc(F)cc1O", "target": "NPY2R", "test": "ligand displacement, radioligand", "conditions": "10 µM", "inhibition [%]": "< 10"}
{"SMILES": "COC(=O)c1ccc(O)cc1", "target": "PTGS2", "test": "enzyme activity, inhibitor", "conditions": "15.63 µg/mL", "inhibition [%]": 53.2}
{"SMILES": "Cc1ccc(Nc2nccc(N(C)c3ccc4c(C)n(C)nc4c3)n2)cc1S(N)(=O)=O", "target": "Rock2", "test": "enzyme activity, inhibitor", "conditions": "10 µM", "inhibition [%]": 29}
{"SMILES": "O=C(Nc1ccc(S(=O)(=O)N2CCC(Cl)CC2)cc1)c1ccc([N+](=O)[O-])o1", "target": "NPY2R", "test": "ligand displacement, radioligand", "conditions": "10 µM", "inhibition [%]": 4}
{"SMILES": "CNC(=O)c1cc(Oc2ccc(NC(=O)Nc3ccc(Cl)c(C(F)(F)F)c3)cc2)ccn1", "target": "Rock2", "test": "enzyme activity, inhibitor", "conditions": "0.3 µM", "inhibition [%]": 17}
{"SMILES": "CCN1CCN(Cc2ccc(NC(=O)c3ccc(C)c(Oc4ccnc5[nH]ccc45)c3)cc2C(F)(F)F)CC1", "target": "Scaffold protein ILK (ILK, Homo sapiens, UniProt Q13418)", "test": "target engagement in cells, inhibitor, chemoproteomics", "test system": "Huh-7", "conditions": "1 µM", "inhibition [%]": -36.8}
{"SMILES": "CN(Cc1ccc(NC(=O)C2=Cc3cc(-c4ccc(OCCCCCCCF)cc4)ccc3CCC2)cc1)C1CCOCC1", "target": "SIGMAR1", "test": "ligand displacement, radioligand", "conditions": "10 µM", "inhibition [%]": 14}
{"SMILES": "COc1ccc(CCC(C)N2CCc3cc(OC)c(OC)cc3C2)cc1 (centres unmarked)", "target": "SIGMAR1", "test": "ligand displacement, radioligand", "conditions": "0.1 µM", "inhibition [%]": 11}
